Screens: PubChem, The Scripps Research Institute Molecular Screening Center
M4 antag: CHRM4 antagonism in calcium assay; P08173; CHO-hM4 cells, ACh EC80, Fluo-8 calcium fluorescence; inhibition, % at 3 µM; hit rate 0.73% among 360,000; AID 624125;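 active means inhibition above its plate's cutoff, the mean inhibition of sample wells plus 3 SD, cut at about 27% in these data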
Target sequence (P08173 whole entry, looked up): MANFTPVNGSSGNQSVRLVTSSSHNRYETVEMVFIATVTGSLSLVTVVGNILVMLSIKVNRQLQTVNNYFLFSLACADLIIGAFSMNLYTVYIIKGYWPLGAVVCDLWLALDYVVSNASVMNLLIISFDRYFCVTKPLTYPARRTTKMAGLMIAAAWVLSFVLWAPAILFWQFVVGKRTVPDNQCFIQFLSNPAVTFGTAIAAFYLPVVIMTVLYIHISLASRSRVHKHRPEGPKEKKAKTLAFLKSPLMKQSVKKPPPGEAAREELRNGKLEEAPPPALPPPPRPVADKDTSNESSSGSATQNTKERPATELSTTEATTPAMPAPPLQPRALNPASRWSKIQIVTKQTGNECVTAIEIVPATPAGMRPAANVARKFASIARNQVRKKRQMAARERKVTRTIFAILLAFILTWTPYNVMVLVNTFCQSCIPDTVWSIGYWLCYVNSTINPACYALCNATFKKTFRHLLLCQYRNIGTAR
M5 PAM: CHRM5 positive allosteric modulation; AID 624038; hit rate 0.3% among 360,000; CHO-K1 hM5, Fluo-8 calcium, ACh EC20 PAM; 0% = ACh EC20, 100% = ACh EC100; activation, % at 3 µM; P08912;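 active means activation above the run cutoff, the mean activation of all test compounds plus 3 SD, cut at about 18% in these data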
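Assay system – human M5 receptor in CHO-K1 cells · Read-out – % activation, ACh-normalized · Technique – Fluo-8 calcium fluorescence · Dosing – single-point, 3 µM nominal · Incubation – Fluo-8 loading 80 min at 37 °C plus 30 min room temperature · Repeats – singlicate, one well per test compound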
CHRM5 antagonist: antagonists of human muscarinic M5 receptor (CHRM5). CHO-hM5 cells, Fluo-8 calcium fluorescence, ACh EC80. inhibition, % at 3 µM. hit rate 0.59% among 360,000;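 active means inhibition above a per-plate cutoff, the mean of that plate's test compounds plus 3 SD, cut at about 27% in these data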
CHRM5 agonist: CHRM5 agonism in calcium assay | P08912 | activation, % at 3 µM | hit rate 0.19% among 360,000 | AID 624037 | CHO-K1 hM5 cells, Fluo-8 calcium fluorescence; 0% DMSO wells, 100% maximal acetylcholine response;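 active means activation above the run's mean over test compounds plus 3 SD, cut at about 23% in these data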;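 further: signal is peak over basal fluorescence ratio across the kinetic read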
M4 ag: CHRM4 agonism in calcium assay; activation, % at 3 µM; hit rate 0.14% among 360,000; CHO-K1 hM4/Gqi5, Fluo-8 calcium fluorescence; vehicle 0%, full acetylcholine response 100%; P08173;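 active means activation above the run mean over all test wells plus 3 SD, cut at about 32% in these data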;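 further: peak over basal fluorescence ratio per well then scaled between controls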
M4 PAM: potentiates acetylcholine response at human M4 receptor; activation, % at 3 µM; P08173; hit rate 0.4% among 360,000; CHO-K1 hM4/Gqi5, Fluo-8 calcium fluorescence, ACh EC20; 0% = ACh EC20, 100% = maximal ACh;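 active means activation above its plate's cutoff, the mean activation of sample wells plus 3 SD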
Of the large screens only hits and unclear results are named; the others gave an inactive call. In the library only some 1.9% were active in any assay of this set; here they are far more common.

CCn1c2ccccc2c2nnc(SCCN3CCOCC3)nc21	none
COc1ccc(-c2ccc3c(c2)c(Sc2ccccc2)c(-c2ccccc2)n3C)cn1	none
CCOC(=O)N1CCN(c2nc3ccc(C(=O)c4ccccc4)cc3n3cnnc23)CC1	M4 PAM 31
CN(CCO)c1cc(Sc2nc3ccccc3s2)c2nonc2c1[N+](=O)[O-]	M4 antag 92.5
COc1ccc(NC(=O)c2cc(-c3ccccn3)nc3ccccc23)c(OC)c1	CHRM5 antagonist 27.4
O=C(OCC(=O)N(C1CCCCC1)C1CCCCC1)c1ccc(Cl)nc1	none
CC(C)N1CCN(c2ccncc2S(=O)(=O)N2CCCCC2)CC1	CHRM5 antagonist 65
COc1cccc(N2CCN(S(=O)(=O)c3ccc4c(c3)N(C(C)=O)CCO4)CC2)c1	none
Nc1ccc(/C=C/C(=O)c2cccs2)cc1	CHRM5 agonist 33
COc1c2c(c(OC)c3ccccc13)[C@@]1(OC2)O[C@H](CCO)C[C@H](O)[C@H]1O	none
CC(=O)Nc1c(O)nc(SCC(=O)Nc2cccc(C)c2)[nH]c1=O	M4 PAM 41.6
O=C(Nc1ccccc1)Nc1ccc(Br)cc1F	M4 antag 54, CHRM5 antagonist 28
Nc1ccc2nc3c(=O)n(CCc4ccccc4)c(=O)[nH]c3nc2c1	CHRM5 antagonist 33, CHRM5 agonist 165, M4 ag 45
CC(=O)Nc1ccc2nc(-c3ccc(Br)o3)[nH]c2c1	M4 PAM 23
CCN(CC)CCNC(=O)c1ccc(NC(=O)c2cn(-c3ccccc3)nc2-c2cccs2)cc1	none
CCCCS(=O)(=O)c1sc2nc(C)cc(C)c2c1N	M5 PAM 21
CCCC(O)(CCN1CCOCC1)c1ccc(Br)cc1 (stereo not drawn)	M4 antag 44
CN1CCN(c2ccc([N+](=O)[O-])cc2C(=O)c2ccc(Br)cc2)CC1	CHRM5 antagonist 37
O=C(N1CCCC1)C12CCC3CC(CC(C3)C1)C2	M5 PAM 19.1
FC(F)(F)Oc1ccccc1C(c1nnnn1C1CCCC1)N1CCN(C/C=C/c2ccccc2)CC1 (stereo not drawn)	CHRM5 antagonist 64
COC(=O)N(C)C[C@H]1OCc2cnnn2CCCC(=O)N([C@@H](C)CO)C[C@H]1C	none
O=C(CC1C=CCC1)Nc1ccccc1 (stereo not drawn)	M5 PAM 20
COc1ccccc1C(CNC(=O)c1cccc(S(=O)(=O)Nc2ccc(F)cc2)c1)N1CCCC1 (stereo not drawn)	M4 antag 36, CHRM5 antagonist 47
Cc1cc(C)n2nc(-c3ccc(Br)cc3)cc2n1	M4 PAM 17.9
N#CC1(CCCN2CCCCC2)c2ccccc2CCc2ccccc21	M4 antag 26
CN1CCN(c2ccncc2S(=O)(=O)N2CCCCC2)CC1	none
Cc1ccc(C(=O)OCC(=O)N2CC(C)OC(C)C2)cc1 (stereo not drawn)	M4 PAM 16
CSc1ccc(/C=N/NC(=O)CN2CCN(Cc3ccc(C)cc3)CC2)cc1	M4 antag 42
COn1c(-c2ccc(Cl)cc2)nc2ncccc21	none
O=C(COC(=O)c1cc2ccccc2cc1O)NCc1ccccc1	M5 PAM 18.4
O=C(NCc1ccccc1)c1ccc(CS(=O)(=O)c2ccccc2)o1	M5 PAM 22
COc1ccc(CN(C)C(=O)c2cccc(Oc3ccccc3)c2)c(OC)c1OC	CHRM5 antagonist 30
CCOC(=O)C1(Cc2ccccc2)CCN(Cc2cn(CC(=O)OC)c3ccccc23)CC1	M4 PAM 20
C=CCNC(=O)c1ccc(CN2CCC(Cc3ccccc3)CC2)cc1	M4 antag 28.2
Cc1ccc(N2CCN(C(=O)C(=O)c3cccc(Br)c3)CC2)cc1	none
COc1ccc(-c2nnc3n2N=C(C)CS3)cc1	none
CCCNc1nc(C)cc(-c2cc(-c3ccccc3)on2)n1	none
CCCCNC(=O)c1nc(C2CCN(S(=O)(=O)c3cccc(C(F)(F)F)c3)CC2)oc1-c1cccc(C(F)(F)F)c1	none
O=C1C2CSCN2C(=O)CN1CCCN1CCN(C(c2ccccc2)c2ccccc2)CC1 (stereo not drawn)	M4 antag 32
COc1ccc(C2c3ccc(O)cc3Oc3ncn4nc(-c5ccncc5)nc4c32)cc1OC (stereo not drawn)	none
O=C(O)c1ccc(N/N=C/C=C/c2ccc([N+](=O)[O-])o2)cc1	CHRM5 antagonist 28, CHRM5 agonist 36, M4 ag 74
Cc1ccc(N(C(=O)c2csnn2)C(C(=O)NC2CCCCC2)c2cccnc2)c(C)c1 (stereo not drawn)	none
C[C@@H]1CN([C@H](C)CO)C(=O)CCCn2nncc2CO[C@H]1CN(C)CC1CC1	none
CN1CCN2c3ccccc3Cc3ccccc3C2C1 (stereo not drawn)	CHRM5 antagonist 45.4
COc1cccc(S(=O)(=O)N(C)C[C@@H]2OCc3cnnn3CCCC(=O)N([C@@H](C)CO)C[C@@H]2C)c1	none
COc1ccc(NC(=O)CSc2nc(O)cc(=O)n2-c2ccccc2)cc1	none
COc1ccc(C(=O)N/N=C/c2ccc(OC)c(COc3c(F)c(F)cc(F)c3F)c2)cc1	none
CCc1ccc(C2CC(c3ccccc3Cl)Nc3nc(N)nn32)cc1 (stereo not drawn)	CHRM5 agonist 24
O=C(NC1(C(F)(F)F)NC(=O)N(c2ccc(F)cc2)C1=O)c1cccs1 (stereo not drawn)	none
O=C(O)c1ccccc1C(=O)Nc1nc(-c2ccc3ccccc3c2)cs1	M4 PAM 24
COc1cccc(Nc2nc(C(N)Cc3ccc(F)cc3)cs2)n1 (stereo not drawn)	M4 ag 35
Cc1ccc(OCC(=O)NCCNC(=O)c2cnccn2)cc1	none
FC(F)(F)c1ccccc1Cc1c(-c2ccco2)nc2ccc(Br)cn12	none
CCCNC(=O)C1(C)CCCN(C(=O)c2cc(F)ccc2C)C1 (stereo not drawn)	none
NC(=O)CC(NC(=O)Cc1cccc2ccccc12)c1ccc(NC2CCCC2)c([N+](=O)[O-])c1 (stereo not drawn)	none
OC(c1cccs1)(c1cccs1)C1C[N+]2(CF)CCC1CC2 (stereo not drawn)	M4 antag 68, CHRM5 antagonist 63
Cc1ccc(-n2c(C)nnc2SCC(=O)N(C)c2c(N)n(Cc3ccccc3)c(=O)[nH]c2=O)cc1	none
Cc1cc(C)c(C)c(S(=O)(=O)N2CCC(C(=O)N3CC(C)CC(C)C3)CC2)c1C (stereo not drawn)	M4 PAM 20
C=Cc1cccc(NC(=O)COc2ccccc2)c1	M5 PAM 18
